Assays:
[1] = test system: Mus musculus; experiment: Latency time measured by mouse hot plate test after subcutaneous administration at 200 mg/kg in experiment 3; type: functional
Summary of the method: (§1)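 Male CF-1 mice, 8 per group, given test agent sc in 0.2 mL ethanol/Tween-80/saline (10/10/80); dose 0.68 mmol (200 mg/kg for capsaicin). Placed on copper surface held at 55 ± 0.5 °C. Paw-response latency (s) reported as group mean ± SD; pretest latency ~5 s.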

[2] = test system: Mus musculus; experiment: Latency time measured by mouse hot plate test after subcutaneous administration at 200 mg/kg in experiment 1; type: functional; summary of the method: as §1
[3] = test system: Mus musculus; experiment: Latency time measured by mouse hot plate test after subcutaneous at 200 mg/kg in experiment 2; type: functional; summary of the method: as §1
[4] = test system: Mus musculus; experiment: Percentage inhibition in mouse by using Croton oil-inflamed mouse ear test (topical dosing).; type: functional; set-up: concentration or dose not given beside the values
Summary of the method: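 Male Cox ICR mice (25–35 g), 10 per group. Left ear given 25 μL of 1% compound in ethanol, repeated ~17 h later; 1 h after that, both ears given 25 μL 2% croton oil. After 4 h, 5 mm ear punches weighed. % inhibition = [(C − T1)/C]×100, using left-minus-right weight differences versus vehicle controls.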

[5] = test system: Rattus norvegicus; experiment: Percentage analgesia by using rat hot plate test after oral administration at 300 mg/kg; type: functional
Summary of the method: (§2)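 Rats fasted 18 h, prescreened on a 55 ± 0.5 °C hot plate (latency <12 s, else lowest <30 s) to set the 0 h value. Groups of 8 dosed orally in sesame oil (1 mL/200 g); latency read at 1.5, 3, 5 h (24 h if persisting). %analgesia = [(LT(t) − LT(0))/(60 − LT(0))]×100, taken at the time of maximal latency.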

[6] = Acute toxicity after intraperitoneal dose at 4 mg/kg in mice; type: organism-based; set-up: dose 4 mg/kg, route intraperitoneal; details: mouse, in vivo, ip, read-out: Lethality
Summary of the method: (§3)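 Single intraperitoneal dose at the listed mg/kg; acute toxicity scored as % lethality = number of deaths / number of animals dosed, 7–10 animals per group.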

[7] = test system: Rattus norvegicus; experiment: Percentage analgesia by rat hot plate test after oral administration at 300 mg/kg.; type: functional; summary of the method: as §2
[8] = test system: Mus musculus; experiment: Latency time measured by mouse hot plate test after subcutaneous administration at 200 mg/kg; type: functional; set-up: unit: s; summary of the method: as §1
[9] = Acute toxicity after intraperitoneal dose at 33 mg/kg in mice; type: organism-based; set-up: dose 33 mg/kg, route intraperitoneal; details: mouse, in vivo, ip, read-out: Lethality; summary of the method: as §3

CCCCCCCCNC(=O)Cc1ccc(O)c(OC)c1
Latency [1]: 32.3 | Latency [2]: 58.7 | Latency [3]: >60 | Inhibition [4]: 89.1% | Analgesia [5]: 7% | mortality [6]: 50%

C=CCCCCCCCCC(=O)NCc1ccc(O)c(OC)c1
Inhibition [4]: 65.7% | Analgesia [7]: 8% | Latency [8]: 55.5 | mortality [9]: 50%
